Assay results taken from ChEMBL document CHEMBL1133699, “Phenyl beta-methoxyacrylates: a new antimalarial pharmacophore” (J Med Chem, 2000).
Values after ≈ are worked out from the molar mass of the structure shown.

Experiments:
[1] = Growth inhibition of Plasmodium berghei was tested in vivo in male albino mice (Mus musculus) after subcutaneous administration of a dose of 100 mg/kg; format: functional; conditions: sc, read-out: GI
How it was run: (§1)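 Mice 25 ± 2 g infected iv on day 0 with 2×10^7 P. berghei ANKA-infected donor erythrocytes. Compound dissolved or suspended in 7% Tween-80, 3% ethanol in water, single dose 24 h post-infection (0.01 mL/g), 3 mice/group. Giemsa blood smears at day 3 (72 h post-infection). Parasitemia counted microscopically; reduction calculated versus untreated controls (=100%). ED50/90 determined by dose titration.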

[2] = Growth inhibition of Plasmodium berghei was tested in vivo in male albino mice (Mus musculus) after oral administration of a dose of 100 mg/kg; format: functional; conditions: read-out: GI; how it was run: as §1
Plasmodium falciparum [3] = assay: In vitro antimalarial activity against chloroquine-sensitive Plasmodium falciparum NF54; format: functional, organism-based
How it was run: (§2)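 Asynchronous P. falciparum cultured in human type A+ erythrocytes, RPMI 1640 with 0.5% AlbuMAX, 25 mM HEPES, 25 mM NaHCO3 (pH 7.3), hypoxanthine, neomycin; 37 °C, 3% O2/4% CO2/93% N2. Compounds were dissolved in DMSO and titrated in duplicate over a 64-fold range. Initial parasitemia was 0.75% at 2.5% hematocrit. Growth was read by [3H]hypoxanthine incorporation, with label added 16 h before the end. IC50 was taken by linear interpolation.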

Plasmodium falciparum [4] = assay: In vitro antimalarial activity against chloroquine-resistant Plasmodium falciparum K1; format: functional, organism-based; how it was run: as §2
[5] = Effective dose was determined in vivo for 50% parasite (Plasmodium berghei) reduction in the male albino mice after oral administration; format: functional; conditions: Mus musculus; how it was run: as §1
[6] = Effective dose was determined in vivo for 90% parasite (Plasmodium berghei) reduction in the male albino mice after subcutaneous administration; format: functional; conditions: Mus musculus, sc; how it was run: as §1
[7] = Effective dose was determined in vivo for 50% parasite (Plasmodium berghei) reduction in the male albino mice after subcutaneous administration; format: functional; conditions: Mus musculus, sc; for ED90: in the assay text read “90% parasite” for “50% parasite”; how it was run: as §1
[8] = Effective dose was determined in vivo for 90% parasite (Plasmodium berghei) reduction in the male albino mice after oral administration; format: functional; conditions: Mus musculus; how it was run: as §1
[9] = Growth inhibition of Plasmodium berghei was tested in vivo in male albino mice (Mus musculus) after subcutaneous administration of a dose of 10 mg/kg; format: functional; conditions: sc, read-out: GI; how it was run: as §1
[10] = Growth inhibition of Plasmodium berghei was tested in vivo in male albino mice (Mus musculus) after oral administration of a dose of 10 mg/kg; format: functional; conditions: read-out: GI; how it was run: as §1
[11] = Growth inhibition of Plasmodium berghei was tested in vivo in male albino mice (Mus musculus) after oral administration of a dose of 50 mg/kg; format: functional; conditions: read-out: GI; how it was run: as §1
[12] = Growth inhibition of Plasmodium berghei was tested in vivo in male albino mice (Mus musculus) after subcutaneous administration of a dose of 50 mg/kg; format: functional; conditions: sc, read-out: GI; how it was run: as §1

| SMILES | inhibition in vivo at 100 mg/kg [1] | inhibition in vivo at 100 mg/kg [2] | IC50 (Plasmodium falciparum [3]) | IC50 (Plasmodium falciparum [4]) | also measured |
| --- | --- | --- | --- | --- | --- |
| CO/C=C(/C(=O)OC)c1cccc(/C=C/C=C/c2ccc(C(F)(F)F)cc2C(F)(F)F)c1 | 0% | 0% | 176 ng/mL (≈ 385 nM) | 396 ng/mL (≈ 869 nM) |  |
| CO/C=C(/C(=O)OC)c1ccccc1CO/N=C(\C)c1ccccc1C(F)(F)F | 0% | 0% | 0.17 ng/mL (≈ 0.417 nM) | 0.65 ng/mL (≈ 1.6 nM) |  |
| CO/N=C(/C(=O)OC)c1ccccc1/C=C/C=C/c1ccccc1C(F)(F)F | 44% | 46% | 0.4 ng/mL (≈ 1.03 nM) | 1.4 ng/mL (≈ 3.6 nM) |  |
| CCN(CC)CCCC(C)Nc1ccnc2cc(Cl)ccc12 (stereo not drawn) [CHLOROQUINE] |  |  |  |  | ED50 [5]: 2.4 mg/kg; ED90 [6]: 3.3 mg/kg; ED50 [7]: 1.5 mg/kg; ED90 [8]: 5 mg/kg |
| CO/C=C(/C(=O)OC)c1ccccc1/C=C/C=C/c1ccccc1C#N | 0% | 0% | 0.52 ng/mL (≈ 1.51 nM) | 1.6 ng/mL (≈ 4.63 nM) |  |
| CO/N=C(/C(=O)OC)c1ccccc1CCCCc1ccccc1C(F)(F)F | 0% | 0% | 6.4 ng/mL (≈ 16.3 nM) | 15 ng/mL (≈ 38.1 nM) |  |
| CO/C=C(/C(=O)OC)c1ccccc1CSc1ccccc1C(F)(F)F | 0% | 0% | 5.5 ng/mL (≈ 14.4 nM) | 29 ng/mL (≈ 75.8 nM) |  |
| CO/N=C(/C(=O)OC)c1ccccc1-c1ccc(-c2ccccc2C(F)(F)F)s1 | 0% | 0% | 23.7 ng/mL (≈ 56.5 nM) | 60.8 ng/mL (≈ 145 nM) |  |
| CO/C=C(/C(=O)OC)c1ccccc1/C=C/C=C/c1ccccc1C(F)(F)F |  |  | 0.06 ng/mL (≈ 0.154 nM) | 0.15 ng/mL (≈ 0.386 nM) | inhibition in vivo at 10 mg/kg [9]: 100%; inhibition in vivo at 10 mg/kg [10]: 99% |
| CO/C=C(/C(=O)OC)c1ccccc1/C=C/c1ccccc1C(F)(F)F | 0% | 0% | 3.01 ng/mL (≈ 8.31 nM) | 7.8 ng/mL (≈ 21.5 nM) |  |
| CO/C=C(/C(=O)OC)c1ccccc1/C=C/C=C/c1ccc(F)cc1Cl |  |  | 0.06 ng/mL (≈ 0.161 nM) | 0.19 ng/mL (≈ 0.51 nM) | inhibition in vivo at 10 mg/kg [9]: 100%; inhibition in vivo at 10 mg/kg [10]: 92% |
| CO/C=C(/C(=O)OC)c1ccccc1/C=C/C=C/c1ccc(Cl)cc1Cl |  |  | 0.03 ng/mL (≈ 0.0771 nM) | 0.1 ng/mL (≈ 0.257 nM) | inhibition in vivo at 10 mg/kg [9]: 100%; ED50 [5]: 1.07 mg/kg; inhibition in vivo at 10 mg/kg [10]: 100%; ED50 [7]: 0.69 mg/kg; ED90 [7]: 1.8 mg/kg; ED90 [8]: 4.03 mg/kg |
| CO/C=C(/C(=O)OC)c1ccccc1/C=C/C=C/c1cccc(C(F)(F)F)c1 |  |  | 7.8 ng/mL (≈ 20.1 nM) | 16.7 ng/mL (≈ 43 nM) | inhibition in vivo at 50 mg/kg [11]: 0%; inhibition in vivo at 50 mg/kg [12]: 0% |
| CO/C=C(/C(=O)OC)c1ccccc1/C=C/C=C/c1cccc(F)c1 |  |  | 1.5 ng/mL (≈ 4.43 nM) | 8.4 ng/mL (≈ 24.8 nM) | inhibition in vivo at 50 mg/kg [11]: 0%; inhibition in vivo at 50 mg/kg [12]: 0% |
| CO/N=C(/C(=O)OC)c1ccccc1C#CC#Cc1ccccc1C(F)(F)F | 0% | 0% | 1390 ng/mL (≈ 3600 nM) | 2280 ng/mL (≈ 5910 nM) |  |
| CO/C=C(/C(=O)OC)c1ccccc1/C=C/C=C/c1ccc(C(F)(F)F)cc1C(F)(F)F |  |  | 0.06 ng/mL (≈ 0.131 nM) | 0.13 ng/mL (≈ 0.285 nM) | inhibition in vivo at 10 mg/kg [9]: 100%; inhibition in vivo at 10 mg/kg [10]: 100% |
| CO/C=C(/C(=O)OC)c1ccccc1/C=C/C=C/c1ccccc1Cl |  |  | 0.09 ng/mL (≈ 0.254 nM) | 0.39 ng/mL (≈ 1.1 nM) | inhibition in vivo at 10 mg/kg [9]: 77%; inhibition in vivo at 10 mg/kg [10]: 41% |
| CO/C=C(/C(=O)OC)c1ccc(/C=C/C=C/c2ccc(C(F)(F)F)cc2C(F)(F)F)cc1 | 0% | 0% | > 5000 ng/mL | > 5000 ng/mL |  |
| CO/C=C(/C(=O)OC)c1ccccc1/C=C/C=C/c1ccc(Cl)cc1 |  |  | 0.52 ng/mL (≈ 1.47 nM) | 2 ng/mL (≈ 5.64 nM) | inhibition in vivo at 50 mg/kg [11]: 0%; inhibition in vivo at 50 mg/kg [12]: 0% |
| CO/C=C(/C(=O)OC)c1ccccc1/C=C/CSc1ccccc1C(F)(F)F | 91% | 46% | 1.75 ng/mL (≈ 4.28 nM) | 2.51 ng/mL (≈ 6.15 nM) |  |
| CO/C=C(/C(=O)OC)c1ccccc1/C=C/C=C/c1ccccc1 |  |  | 0.8 ng/mL (≈ 2.5 nM) | 3.7 ng/mL (≈ 11.5 nM) | inhibition in vivo at 50 mg/kg [11]: 0%; inhibition in vivo at 50 mg/kg [12]: 0% |
| CO/C=C(/C(=O)OC)c1ccccc1/C=C/C=C/c1cccc(Br)c1 |  |  | 6.1 ng/mL (≈ 15.3 nM) | 31.4 ng/mL (≈ 78.6 nM) | inhibition in vivo at 50 mg/kg [11]: 0%; inhibition in vivo at 50 mg/kg [12]: 0% |
| CO/N=C(\C(=O)OC)c1ccccc1C#CC#Cc1ccccc1C(F)(F)F | 0% | 0% | 10.8 ng/mL (≈ 28 nM) | 25.8 ng/mL (≈ 67 nM) |  |
| CO/C=C(/C(=O)OC)c1ccccc1CCCCc1ccccc1C(F)(F)F | 99% | 82% | 0.54 ng/mL (≈ 1.38 nM) | 1.53 ng/mL (≈ 3.9 nM) |  |
| CO/C=C(/C(=O)OC)c1ccccc1/C=C/C=C/c1cccc(OC)c1[N+](=O)[O-] |  |  | 0.11 ng/mL (≈ 0.278 nM) | 0.58 ng/mL (≈ 1.47 nM) |  |
| O=C1C(O)=C([C@H]2CC[C@H](c3ccc(Cl)cc3)CC2)C(=O)c2ccccc21 [ATOVAQUONE] |  |  | 0.11 ng/mL (≈ 0.3 nM) | 0.41 ng/mL (≈ 1.12 nM) | ED50 [5]: 0.05 mg/kg; ED90 [6]: 0.9 mg/kg; ED50 [7]: 0.04 mg/kg; ED90 [8]: 0.1 mg/kg |
| CO/C=C(/C(=O)OC)c1ccccc1/C=C/C=C/c1ccc(C)cc1C |  |  | 0.03 ng/mL (≈ 0.0861 nM) | 0.05 ng/mL (≈ 0.143 nM) | inhibition in vivo at 10 mg/kg [9]: 100%; ED50 [5]: 1.11 mg/kg; inhibition in vivo at 10 mg/kg [10]: 100%; ED50 [7]: 0.33 mg/kg; ED90 [7]: 0.72 mg/kg; ED90 [8]: 2.65 mg/kg |
| CO/C=C(/C(=O)OC)c1ccccc1/C=C/c1ccc(-c2ccccc2C(F)(F)F)o1 |  |  | 0.39 ng/mL (≈ 0.91 nM) | 1.8 ng/mL (≈ 4.2 nM) |  |
